Series [1] has as its system Leishmania donovani. The series is described as follows: Antileishmanial activity against miltefosine resistant Leishmania donovani HU3MILR40 amastigotes infected in mouse peritoneal macrophage assessed as inhibition of parasite growth incubated for 72 hrs by giemsa staining based analysis. Type of series: functional, organism-based. The procedure, abridged:
(§1)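 Mouse peritoneal macrophages in DMEM + 10% heat-inactivated FBS, penicillin/streptomycin; 1 × 10^5 cells per well on coverslips, adhered overnight at 37 °C, 5% CO2, non-adherent cells washed off. Infected overnight with late-log promastigotes at parasite:macrophage 40:1. Compound exposure 72 h at 37 °C; Giemsa stain, amastigotes per 100 macrophages counted, IC50 derived; means ± SD of 3–4 independent experiments.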

The test system of series [2] is Leishmania braziliensis. Put plainly: Antileishmanial activity against wild type Leishmania braziliensis UA847 promastigotes […] assessed as inhibition of parasite growth incubated for 72 hrs by automatic microtiter plate reader analysis. Type of series: functional, organism-based. The procedure, abridged:
(§2)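 Promastigotes were grown in Schneider's medium (4 mM glutamine, gentamicin, 10% heat-inactivated FBS, pH 6.9, 27 °C). Cells were seeded at 1.5 × 10^5/well and exposed to a concentration series for 72 h at 27 °C.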

Series [3] can be described thus: Metabolic stability in rat liver microsome assessed as parent compound remaining at 50 degreeC measured after 16 mins after heat treatment by HPLC analysis. The settings on record: liver microsomes, heat-treated.
Series [4] relates to Leishmania donovani. Put plainly: Antileishmanial activity against wild type Leishmania donovani HU3 amastigotes infected in mouse peritoneal macrophage assessed as inhibition of parasite growth incubated for 72 hrs by giemsa staining based analysis. Type of series: functional, organism-based. The method in brief:
as §1

Another series concerns RAW264.7. The series is described as follows: Cytotoxicity against mouse RAW264.7 cells assessed as inhibition of cell growth incubated for 72 hrs by MTS assay. The settings on record: RAW264.7, 72 h. Type of series: functional, cell-based. The method in brief:
(§3)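 Cells in DMEM + 10% heat-inactivated FBS with penicillin/streptomycin at 37 °C, 5% CO2. They were seeded at 1 × 10^4/well and incubated with a concentration series for 72 h at 37 °C. Viability was read by MTS/PMS assay at 490 nm and IC50 derived.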
In general terms: Tetrazolium dyes change colour on reduction, which living cells bring about.

A short description of series [5]: Metabolic stability in rat liver S9 fraction assessed as compound remaining at 20 uM measured after 32 mins in presence of NADP and GSH by HPLC analysis. Type of series: ADME, subcellular. The conditions noted are these: read-out: Stability. The method in brief: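 Rat liver S9 (final 4 mg/mL) in 50 mM phosphate pH 7.4 with NADPH-regenerating system (0.3 mM NADP+, 5.3 mM glucose-6-phosphate, G6PDH), 10 mM MgCl2 and 5 mM EDTA. Pre-warmed 10 min at 37 °C, then 20 μM compound and 5.5 μM GSH added. Samples taken at 0, 16 and 32 min were quenched in ice-cold acetonitrile. HPLC (254/280 nm) peak area was expressed relative to 0 min.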

A short description of series [6]: Metabolic stability in rat liver microsome assessed as compound remaining at 20 uM measured after 32 mins in presence of NADP and GSH by HPLC analysis. The settings on record: liver microsomes, read-out: Stability. Type of series: ADME. The procedure, abridged: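 Rat liver microsomes (final 2 mg/mL) in 50 mM phosphate pH 7.4 with 0.3 mM NADP+, 5.3 mM glucose-6-phosphate, G6PDH, 10 mM MgCl2 and 5 mM EDTA. 20 μM compound added at 37 °C. Aliquots at 0, 16 and 32 min were quenched in ice-cold acetonitrile and centrifuged. HPLC peak area at 254/280 nm was expressed relative to 0 min.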
(In general: Liver microsomes are a subcellular fraction often used to study metabolism.)

Series [7] can be described thus: Metabolic stability in rat liver microsome assessed as drug metabolism measured up to 32 mins in absence of inhibitor by HPLC analysis relative to control. The settings on record: liver microsomes, without inhibitor.
Series [8] has as its system Leishmania donovani. The series is described as follows: Antileishmanial activity against wild type Leishmania donovani HU3 promastigotes […] assessed as inhibition of parasite growth incubated for 72 hrs by automatic microtiter plate reader analysis. Type of series: functional, organism-based.
The test system of series [9] is Leishmania amazonensis. Put plainly: Antileishmanial activity against wild type Leishmania amazonensis LV78 amastigotes infected in mouse peritoneal macrophage assessed as inhibition of parasite growth incubated for 72 hrs by giemsa staining based analysis. Type of series: functional, organism-based. The method in brief:
(§4)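 Mouse peritoneal macrophages (1 × 10^5/well on coverslips, DMEM + 10% heat-inactivated FBS, penicillin/streptomycin) adhered overnight at 37 °C, 5% CO2. They were infected overnight with late-log promastigotes at a 20:1 parasite:macrophage ratio. Cells were then treated with compound for 72 h at 37 °C and Giemsa-stained. Amastigotes per 100 macrophages were counted to derive IC50; mean ± SD of 3–4 independent experiments.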

The nature of series [10]: Cytotoxicity against mouse L929 cells assessed as inhibition of cell growth incubated for 72 hrs by MTS assay. Type of series: toxicity, cell-based. The method in brief: as §3
Series [11] is described as follows: Hepatotoxicity against mouse TAMH cells assessed as cell viability at 7.8 to 125 uM incubated for 24 to 48 hrs by MTT assay. The settings on record: dose lower 7.8 µM, time lower 24 hrs, dose upper 125 µM, time upper 48 hrs, read-out: Activity. Type of series: toxicity, cell-based. The method in brief:
(§5)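 TAMH mouse liver cells in FCS-free DMEM/F12 with 5% PANEXIN NTA, 10 mM nicotinamide and gentamicin. Seeded at 20 000/well and attached 24 h at 37 °C, 5% CO2. DMSO-diluted compounds were applied for 24 or 48 h. MTT was added for 4 h, formazan dissolved in DMSO and A570 read. Viability was background-corrected and expressed relative to DMSO controls; mean ± SD, ≥3 experiments.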

The target in series [12] is Voltage-gated inwardly rectifying potassium channel KCNH2 (Homo sapiens, UniProt Q12809). The series is described as follows: Inhibition of human ERG stably overexpressed in HEK293 cells incubated for 30 mins by FLIPR assay. The conditions noted are these: for IC25: human, hek293, 0.5 h, time 30 min. Type of series: toxicity, cell-based.
Chain of Voltage-gated inwardly rectifying potassium channel KCNH2 (Q12809 whole entry): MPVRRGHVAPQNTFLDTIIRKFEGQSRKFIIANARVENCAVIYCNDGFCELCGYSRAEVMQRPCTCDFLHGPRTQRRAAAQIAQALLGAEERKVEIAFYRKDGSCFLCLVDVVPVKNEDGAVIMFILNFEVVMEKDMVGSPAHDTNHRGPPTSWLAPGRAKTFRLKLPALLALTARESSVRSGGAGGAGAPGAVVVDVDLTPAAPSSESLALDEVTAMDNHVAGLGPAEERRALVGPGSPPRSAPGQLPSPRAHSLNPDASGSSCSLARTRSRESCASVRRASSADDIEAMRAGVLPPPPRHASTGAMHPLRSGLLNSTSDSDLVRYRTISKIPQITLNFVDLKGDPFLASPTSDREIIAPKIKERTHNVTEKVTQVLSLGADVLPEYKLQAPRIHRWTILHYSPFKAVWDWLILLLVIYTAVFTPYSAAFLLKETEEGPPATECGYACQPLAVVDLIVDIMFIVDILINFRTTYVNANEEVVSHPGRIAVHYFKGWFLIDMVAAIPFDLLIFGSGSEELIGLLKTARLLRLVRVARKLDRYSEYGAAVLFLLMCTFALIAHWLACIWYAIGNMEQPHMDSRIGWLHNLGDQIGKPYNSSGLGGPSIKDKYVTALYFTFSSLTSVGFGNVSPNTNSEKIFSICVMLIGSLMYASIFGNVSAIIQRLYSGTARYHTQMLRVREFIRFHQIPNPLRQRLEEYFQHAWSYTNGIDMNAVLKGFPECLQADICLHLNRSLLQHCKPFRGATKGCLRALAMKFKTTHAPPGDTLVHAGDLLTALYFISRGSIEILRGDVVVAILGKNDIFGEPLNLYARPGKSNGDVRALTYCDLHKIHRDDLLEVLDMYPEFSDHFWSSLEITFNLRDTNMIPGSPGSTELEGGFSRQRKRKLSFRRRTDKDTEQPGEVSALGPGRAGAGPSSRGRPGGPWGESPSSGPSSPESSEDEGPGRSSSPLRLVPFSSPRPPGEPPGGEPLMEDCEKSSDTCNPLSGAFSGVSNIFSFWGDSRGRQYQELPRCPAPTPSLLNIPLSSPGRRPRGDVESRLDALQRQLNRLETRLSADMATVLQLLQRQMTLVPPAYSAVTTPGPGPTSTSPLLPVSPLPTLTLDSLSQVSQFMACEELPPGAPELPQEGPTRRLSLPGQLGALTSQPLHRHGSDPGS
In a further series the test system is Leishmania major. Put plainly: Antileishmanial activity against wild type Leishmania major FV1 promastigotes […] assessed as inhibition of parasite growth incubated for 72 hrs by automatic microtiter plate reader analysis. Type of series: functional, organism-based. The procedure, abridged:
as §2

Series [13] relates to Leishmania amazonensis. Put plainly: Antileishmanial activity against wild type Leishmania amazonensis LV78 promastigotes […] assessed as inhibition of parasite growth incubated for 72 hrs by automatic microtiter plate reader analysis. Type of series: functional, organism-based. The procedure, abridged: as §2
Series [14] has as its system Leishmania donovani. Put plainly: Antileishmanial activity against miltefosine resistant Leishmania donovani HU3MILR40 promastigotes […] assessed as inhibition of parasite growth incubated for 72 hrs by automatic microtiter plate reader analysis. Type of series: functional, organism-based. The method in brief:
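Promastigote (free parasite) assay: Schneider's Drosophila medium with 4 mM glutamine, 25 μg mL−1 gentamicin, 10% heat-inactivated FBS, pH 6.9, 27 °C. 1.5 × 10^5 promastigotes per well exposed to a concentration series for 72 h at 27 °C.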

A short description of series [15]: Cytotoxicity against mouse peritoneal macrophage assessed as inhibition of cell growth incubated for 72 hrs by giemsa staining based analysis. Type of series: toxicity. The settings on record: peritoneal macrophages.
Series [16] deals with Leishmania braziliensis. The series is described as follows: Antileishmanial activity against wild type Leishmania braziliensis UA847 amastigotes infected in mouse peritoneal macrophage assessed as inhibition of parasite growth incubated for 72 hrs by giemsa staining based analysis. Type of series: functional, organism-based. The procedure, abridged: as §4
Series [17] is described as follows: Hepatotoxicity against human HepG2 cells assessed as cell viability at 62.5 uM incubated for 48 hrs by MTT assay. Type of series: toxicity, cell-based. The settings on record: read-out: Activity. The procedure, abridged: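 HEP-G2 cells in RPMI 1640 + 10% heat-inactivated FBS, penicillin/streptomycin. Seeded at 15 000/well and attached 24 h at 37 °C, 5% CO2. Compounds were serially diluted in DMSO, with 24 or 48 h exposure. MTT (2.5 mg/mL solution) was added for 4 h, formazan dissolved in DMSO and A570 read. Viability was background-corrected against DMSO-treated cell controls; mean ± SD, ≥3 experiments.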

The nature of series [18]: Hepatotoxicity against mouse TAMH cells assessed as cell viability at 62.5 uM incubated for 48 hrs by MTT assay. Type of series: toxicity, cell-based. The conditions noted are these: read-out: Activity. The procedure, abridged:
as §5

The target of series [19] is T1, hERG (KCNH2) (Homo sapiens, UniProt Q12809). Put plainly: Inhibition of human ERG stably overexpressed in HEK293 cells assessed as remaining activity at 25 uM incubated for 30 mins by FLIPR assay. Type of series: toxicity, cell-based. The conditions noted are these: HEK293 cells stably overexpressing hERG, read-out: Activity. The procedure, abridged:
(§6)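 HEK-293 cells stably expressing hERG, seeded at 60 000/well and grown 24 h. Compounds were added in DMSO (final 0.5%) and incubated 30 min in the dark. After 20 s baseline, Tl+ stimulus (3 mM) was added and fluorescence (ex 485/em 535 nm) recorded for 2.5 min.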
In general terms: The hERG channel carries a current that helps repolarise heart muscle cells.

The nature of series [20]: Metabolic stability in rat liver microsome assessed as parent compound remaining at 50 degreeC measured after 32 mins after heat treatment by HPLC. The settings on record: liver microsomes, heat-treated.
Series [21] has as its target T1, hERG (KCNH2). The series is described as follows: Inhibition of human ERG stably overexpressed in HEK293 cells assessed as remaining activity at 6 uM incubated for 30 mins by FLIPR assay. The conditions noted are these: HEK293 cells stably overexpressing hERG, read-out: Activity. Type of series: toxicity, cell-based. The procedure, abridged:
as §6

Broadly, the IC50 is the midpoint of a concentration-inhibition curve. As a reminder, the IC25 is the concentration at which the effect reaches the 25% level.

T1 sequence (Q12809 whole entry): as above

Turning to `CCc1ccc(OCc2ncc([N+](=O)[O-])n2C)cc1`, the concentration for half-maximal inhibition (IC50) in the series with Leishmania donovani [1] is greater than 10 µM; in the series with Leishmania braziliensis [2], 3.9 µM; in the series with Leishmania donovani [4], greater than 10 µM; in the series with RAW264.7, greater than 68.5 µM; in the series on Leishmania donovani [8], 5 µM; in the series with Leishmania amazonensis [9], greater than 10 µM. The 50% inhibitory concentration (IC50) in the series with Leishmania major is 1.4 µM; in the series on Leishmania amazonensis [13] it was 4.5 µM; in the series on Leishmania donovani [14], 5.3 µM; with Leishmania braziliensis [16] it was greater than 10 µM. Also, the remaining at 16 min in [3] came out at 16%. Further, the figures for the remaining at 32 min, 20 µM in [5] and in series [6] were 96.4% and 0%, respectively. The metabolised at 32 min in series [7] turned out to be 100%. The IC50 at 72 h was 71.8 µM in series [10] and greater than 100 µM in series [15]. For the same compound, the viability at up to 125 µM in series [11] is greater than 50%. For the same compound, the IC25 in series [12] turned out to be 14.9 µM.
In the case of `CSc1ccc(OCc2ncc([N+](=O)[O-])n2C)cc1` [FEXINIDAZOLE], the results for the viability at 48 h, 62.5 µM in series [17] and in series [18] were 95% and 90%, respectively. The IC50 in the series on Leishmania donovani [1] was greater than 10 µM; in the series on Leishmania braziliensis [2], 3.9 µM; with Leishmania donovani [4], greater than 10 µM; with RAW264.7, greater than 100 µM; in the series with Leishmania donovani [8], 3.3 µM; with Leishmania amazonensis [9], greater than 10 µM. Moreover, the IC50 in series [12] was roughly 10.7 µM; with Leishmania major it was 1.9 µM; in the series with Leishmania amazonensis [13], 7 µM; in the series on Leishmania donovani [14], 5.5 µM; in the series on Leishmania braziliensis [16] it was greater than 10 µM. The remaining at 32 min, 20 µM in series [5] came out at 73.4%; in [6], 0%. Besides, the metabolised at 32 min in series [7] was 100%. For the same compound, the IC50 at 72 h in [10] is greater than 100 µM; in [15], greater than 82 µM. Moreover, the activity at 0.5 h, 25 µM on hERG (KCNH2) [19] was 34%. This compound also had an IC25 in series [12] of 8.6 µM. Besides, in series [20], the remaining at 32 min was 11%. For the same compound, the activity at 0.5 h, 6 µM at hERG (KCNH2) [21] is 78%.

The record behind these values is ChEMBL document CHEMBL6134787, “Fexinidazole optimization: enhancing anti-leishmanial profile, metabolic stability and hERG safety” (RSC Med Chem, 2024).
